In the library only some 3.8% were active in any assay of this set; here they are far more common.
KCNK9 inh: KCNK9 potassium channel inhibitors, primary screen, HEK293 cells, thallium flux; FluxOR thallium flux fluorescence; active compounds read low; B-score at 10 µM; 310,000 tested, 1.2% active;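 active = ratio B-score over 3 SD below the library mean, with starting fluorescence within 5 SD of its mean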;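 also: negative B-score means less thallium flux so channel inhibition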
Target sequence (Q9NPC2 whole entry, looked up): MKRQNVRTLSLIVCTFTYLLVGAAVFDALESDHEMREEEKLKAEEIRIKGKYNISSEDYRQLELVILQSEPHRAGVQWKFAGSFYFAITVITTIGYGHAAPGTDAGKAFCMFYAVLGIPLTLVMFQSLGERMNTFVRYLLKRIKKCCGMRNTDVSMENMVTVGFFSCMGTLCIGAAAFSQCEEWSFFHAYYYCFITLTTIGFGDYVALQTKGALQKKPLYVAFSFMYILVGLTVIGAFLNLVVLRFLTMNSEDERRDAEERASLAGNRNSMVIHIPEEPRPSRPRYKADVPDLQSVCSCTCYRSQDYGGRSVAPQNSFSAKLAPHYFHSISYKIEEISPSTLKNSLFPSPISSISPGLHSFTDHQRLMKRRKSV
KCNQ1 block: inhibitors of human KCNQ1 channel, primary screen, cell-based, thallium flux, high-throughput; Potassium voltage-gated channel subfamily KQT member 1 (Homo sapiens), P51787; CHO-K1 KCNQ1, FluxOR thallium flux fluorescence; active compounds read high; B-score at 10 µM; 310,000 tested, 1.3% active; AID 2642, 2010;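 active = compounds whose thallium flux B-score, printed positive for inhibition, exceeds three library SD while starting fluorescence stays within three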;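 also: channel opened by potassium depolarization with thallium stimulus after 20 min compound exposure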
KCNQ1 pot: potentiators or activators of KCNQ1 channel, primary screen, cell-based, thallium flux, high-throughput. B-score at 10 µM. 310,000 tested, 0.35% active. AID 2648, 2010. CHO-K1 KCNQ1, thallium flux FluxOR fluorescence; active compounds read high. Potassium voltage-gated channel subfamily KQT member 1 (Homo sapiens), P51787;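 active = fluorescence ratio B-score, a plate-corrected score, at least three library SD, with initial intensity B-score within 5 SD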
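System: CHO-K1 cells stably expressing KCNQ1 / Medium: assay buffer for compound exposure, DMSO matched across wells / Reagent: thallium- and potassium-containing depolarizing buffer / Compound: one concentration, matched DMSO / Incubation: 20 min compound pretreatment at room temperature / Measured by: kinetic FluxOR fluorescence, 10 s baseline plus 110 s post-stimulus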
hERG rescue: hERG rescue from dofetilide block, primary screen, cell-based, CHO-hERG, FluxOR thallium flux, dofetilide IC70. Voltage-gated inwardly rectifying potassium channel KCNH2 (Homo sapiens), Q12809. dofetilide IC70 present. activation (rescue from dofetilide block), less the hit threshold, % at 10 µM. 310,000 tested, 0.51% active;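 active = activation above the mean of controls blocked by dofetilide plus 5 SD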;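 also: thallium influx through hERG after potassium depolarization seen as dye fluorescence rise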
KCNK3 inh: human KCNK3 channel inhibitors, primary screen, CHO cells, FluxOR thallium flux, B-score. Potassium channel subfamily K member 3 (Homo sapiens), O14649. FluxOR fluorescence; active compounds read low. B-score at 10 µM. 340,000 tested, 0.84% active. AID 602410, 2012;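 active = B-score under library mean minus 4 SD, starting fluorescence ratio at most library mean plus 5 SD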;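 also: more negative B-score means stronger inhibition of thallium flux through KCNK3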
Kir21 block: inhibitors of mouse Kir2.1 inward-rectifier potassium channel; B-score at 10 µM; AID 1672, 2009; 310,000 tested, 0.85% active; HEK293-Kir2.1, FluxOR thallium flux fluorescence; active compounds read low; Inward rectifier potassium channel 2 (Mus musculus), P35561;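 active = fluorescence ratio B-score at or below minus 3 SD of library scores, with starting-brightness B-score within 2 SD, cut at about -4.2 in these data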;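 also: channel flux triggered by added potassium and thallium sulfate stimulus; B-score of peak minus minimum fluorescence over baseline after thallium stimulus; more negative B-score means stronger Kir2.1 block with less thallium influx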
KCNK3 confirm: retest of human KCNK3 channel inhibitors, confirmation, CHO cells, FluxOR thallium flux, triplicate | shares compounds with KCNK3 inh | FluxOR fluorescence; 0% buffer, 100% carvedilol maximal block | ratio percent of control, % at 10 µM | 2,400 tested, 99% active | AID 651638, 2012;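 active = ratio percent of control, averaged over triplicates, above buffer control mean plus 5 SD, cut at about 64% in these data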;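 also: ratio is the fluorescence rise from min to max over baseline after thallium stimulus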
KCNK3 noninduced: thallium flux inhibition in non-induced cells, primary screen, counter-screen for KCNK3 inhibitor project, cell-based, non-induced KCNK3 line, FluxOR thallium, triplicate | shares compounds with KCNK3 inh | non-induced KCNK3 parental cells; active compounds read low | thallium flux ratio (lower = more inhibition) at 10 µM | 2,400 tested, 40% active | AID 651747, 2012;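 active = thallium flux ratio, averaged over three wells, more than 5 SD below the buffer control mean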;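 also: host cells are CHO cells without KCNK3 induction; ratio is peak minus trough fluorescence over baseline then normalized to buffer controls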
* marks the source's active call; other numbers are inactive results; i = inactive; nt = no result shown.

SMILES | KCNK9 inh | KCNQ1 block | KCNQ1 pot | hERG rescue | KCNK3 inh | Kir21 block | KCNK3 confirm | KCNK3 noninduced
O=C(Nc1ccc(Cl)cc1)c1cc(Br)ccc1OCC(=O)N1CCOCC1 | i | i | i | -3 | -10* | -0.04 | 112* | i
CC1c2[nH]c3ccccc3c2C[C@H]2C(=O)N(CCCN(C)C)CC(=O)N12 (some centres undefined) | i | i | i | -5 | i | 0.33 | nt | nt
CN(C)c1ccc2c3c(cccc13)C(=O)N(c1ccccc1)C2=O | i | i | i | -12 | nt | 1.4 | nt | nt
Cc1cc([N+](=O)[O-])nn1CCCC(=O)Nc1cc(Oc2ccc(F)cc2)cc([N+](=O)[O-])c1 | i | i | i | -5 | i | 1.7 | nt | nt
Oc1ccccc1/C=N/Nc1cccc2cccnc12 | i | i | i | -9 | -11* | -1.1 | 98* | i
O=C(Nc1ccc(Nc2ccccc2)cc1)c1ccc(Cl)c([N+](=O)[O-])c1 | i | i | i | -7 | -11* | 0.1 | 125* | 0.15*
O=C(OCc1nc(-c2ccccc2)oc1COC(=O)c1ccco1)c1ccco1 | i | i | i | -3 | -9.1* | 1.1 | 102* | i
COC(=O)C1=C(C)N(C)C(C)=C(C(=O)OC)C1c1ccc(F)c(Br)c1 | i | i | i | -14 | -9.1* | -0.99 | 110* | i
O=C(CN1CCN(c2ccccc2)CC1)N1N=CCC1c1ccccc1 (centres undefined) | i | i | i | -9 | i | 2.6 | nt | nt
O=c1c2ccccc2[nH]c(=S)n1Cc1ccccc1 | i | i | i | -5 | i | -0.44 | nt | nt
CCc1cc(CN2CCOCC2)c(NC(=O)c2ccccc2)s1 | i | i | i | -13 | -9.3* | 1.2 | 102* | i
COC(=O)C1SCCN1S(=O)(=O)c1ccc(Cl)cc1 (centres undefined) | i | i | i | -8 | i | 0.86 | nt | nt
CCc1ccc(-c2cc(C)no2)cc1S(=O)(=O)N1CCN(c2ccccc2F)CC1 | i | i | i | -13 | -8.8* | 0.02 | 81* | i
COc1ccc(-c2cc(-c3ccccc3)nc(NN)n2)cc1OC | i | i | i | -10 | i | -1.7 | nt | nt
O=C(Cc1ccc(Br)cc1)N1CCN(c2ccccc2)CC1 | i | i | i | -10 | i | 1.1 | nt | nt
Cc1cc2c(=O)n(Cc3ccco3)c(SCC(=O)c3ccc(Cl)s3)nc2s1 | -6.7* | i | i | -21 | -9.7* | 1.7 | 108* | i
Cc1ccccc1-c1nn(-c2ccc(F)cc2F)cc1CNC1CC1 | i | i | i | -5 | i | 1.2 | nt | nt
C/C(=N\Nc1nc(N2CCCCC2)nc(N2CCOCC2)n1)c1ccccc1O | i | i | i | -9 | -9.1* | 0 | 104* | i
Nc1nonc1-n1nnc(C(=O)N/N=C/c2cc(Br)ccc2O)c1CNc1ccccc1 | i | i | i | -23 | -10* | -1.4 | 82* | i
O=c1c2ccccc2nc(-c2ccc(F)cc2)n1NCc1ccccc1O | i | i | i | -7 | i | -0.86 | nt | nt
S=C(Nc1ccc(Br)cc1Cl)N1CCN(c2ccccn2)CC1 | i | i | i | -5 | i | 0.87 | nt | nt
